Experimental data reported in ChEMBL document CHEMBL1134845, “Syntheses and biological activities of a novel group of steroidal derived inhibitors for human Cdc25A protein phosphatase” (J Med Chem, 2001).

Experiments:
[1] = target: T1, M-phase inducer phosphatase 1 (Homo sapiens, UniProt P30304); test: (§1) Inhibitory activity tested against cell division cycle 25A (assay using fluorescein diphosphate (FDP) as substrate)
T1 sequence (P30304 whole entry): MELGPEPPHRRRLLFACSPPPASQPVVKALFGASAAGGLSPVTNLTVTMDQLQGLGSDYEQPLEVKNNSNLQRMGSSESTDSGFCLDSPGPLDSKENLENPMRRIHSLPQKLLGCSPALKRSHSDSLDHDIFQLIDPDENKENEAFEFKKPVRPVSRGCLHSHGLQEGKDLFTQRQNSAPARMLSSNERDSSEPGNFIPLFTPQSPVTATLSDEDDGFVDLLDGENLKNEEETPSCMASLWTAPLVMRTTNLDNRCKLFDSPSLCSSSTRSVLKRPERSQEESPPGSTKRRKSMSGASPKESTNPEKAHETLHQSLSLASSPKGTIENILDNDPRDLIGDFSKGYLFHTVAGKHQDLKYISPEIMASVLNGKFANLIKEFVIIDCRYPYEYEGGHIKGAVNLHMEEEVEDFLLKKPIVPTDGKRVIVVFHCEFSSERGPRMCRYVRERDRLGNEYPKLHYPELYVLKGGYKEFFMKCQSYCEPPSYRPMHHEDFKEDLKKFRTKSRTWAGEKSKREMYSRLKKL
Method in brief: (§2)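 Recombinant human GST-Cdc25A fusion protein, each batch calibrated so that FDP was dephosphorylated linearly over 20 min. Fluorescein diphosphate was the substrate. Reactions ran 15 min at 25 °C in the dark and were stopped with sodium orthovanadate. IC50 came from at least two independent runs, each in triplicate.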

[2] = system: 786-0; test: Growth inhibitory activity was determined against 786-0 cancer cell line of Renal cancer; assay type: functional; details: Homo sapiens
Method in brief: (§3)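 NCI 60 human tumour cell line screen run at the National Cancer Institute. Cell growth and viability read with the protein stain sulforhodamine B, which binds basic amino acids of cells left attached after washing. […] MG MID is the mean GI50 calculated over all panels.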

[3] = system: A549; test: Growth inhibitory activity was determined against A549/ATCC cancer cell line of non-small cell lung cancer; assay type: functional, Homo sapiens; details: Homo sapiens, A549; method in brief: as §3
[4] = system: COLO 205; test: Growth inhibitory activity was determined against COLO 205 cancer cell line colon cancer; assay type: functional, Homo sapiens; details: Homo sapiens, COLO 205; method in brief: as §3
[5] = system: HT-29; test: Growth inhibitory activity was determined against HT-29 cancer cell line colon cancer; assay type: functional, Homo sapiens; details: Homo sapiens, HT-29; method in brief: as §3
[6] = system: HCC 2998; test: Growth inhibitory activity was determined against HCC2998 cancer cell line colon cancer; assay type: functional, Homo sapiens; details: Homo sapiens, HCC 2998; method in brief: as §3
[7] = system: LOX IMVI; test: Growth inhibitory activity was determined against LOX IMVI cancer cell line of melanoma; assay type: functional, Homo sapiens; details: Homo sapiens, LOX IMVI; method in brief: as §3
[8] = system: NCI-H23; test: Growth inhibitory activity was determined against NCI-H23 cancer cell line of non-small cell lung cancer; assay type: functional, Homo sapiens; details: Homo sapiens, NCI-H23; method in brief: as §3
[9] = system: NCI-H522; test: Growth inhibitory activity was determined against NCI-H522 cancer cell line of non-small cell lung cancer; assay type: functional; details: Homo sapiens; method in brief: as §3
[10] = system: NCI/ADR-RES; test: Growth inhibitory activity was determined against NCI/ADR-RES cancer cell line of Breast cancer; assay type: functional, Homo sapiens; details: Homo sapiens, NCI/ADR-RES; method in brief: as §3
[11] = system: OVCAR-8; test: Growth inhibitory activity was determined against OVCAR-8 cancer cell line of Ovarian cancer; assay type: functional; details: Homo sapiens; method in brief: as §3
[12] = system: SN12C; test: Growth inhibitory activity was determined against SN12C cancer cell line of Renal cancer; assay type: functional; details: Homo sapiens; method in brief: as §3
[13] = system: SF-539; test: Growth inhibitory activity was determined against SF-539 cancer cell line of CNS cancer; assay type: functional; details: Homo sapiens; method in brief: as §3
[14] = system: SF-268; test: Growth inhibitory activity was determined against SF-268 cancer cell line of CNS cancer; assay type: functional; details: Homo sapiens; method in brief: as §3
[15] = system: SK-MEL-5; test: Growth inhibitory activity was determined against SK-MEL-5 cancer cell line of melanoma; assay type: functional, Homo sapiens; details: Homo sapiens, SK-MEL-5; method in brief: as §3
[16] = system: UO-31; test: Growth inhibitory activity was determined against UO-31 cancer cell line of Renal cancer; assay type: functional; details: Homo sapiens; method in brief: as §3
[17] = system: PC-3; test: Growth inhibitory activity was determined against PC-3 cancer cell line of Prostate cancer; assay type: functional; details: Homo sapiens; method in brief: as §3
[18] = system: T47D; test: Growth inhibitory activity was determined against T-47D cancer cell line of Breast cancer; assay type: functional, Homo sapiens; details: Homo sapiens, T47D; method in brief: as §3
[19] = system: OVCAR-3; test: Growth inhibitory activity was determined against OVCAR-3 cancer cell line of Ovarian cancer; assay type: functional; details: Homo sapiens; method in brief: as §3
[20] = system: BT-549 (Homo sapiens); test: Growth inhibitory activity was determined against BT-549 cancer cell line of Breast cancer; details: Homo sapiens, BT-549
[21] = target: T2, M-phase inducer phosphatase 1 (Homo sapiens) (UniProt P30304); test: as §1; details: concentration not given here
T2 sequence (whole entry): T1 sequence (P30304 whole entry)
Method in brief: as §2, with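 “orthovanadate. Fluorescein monophosphate was read at 485 nm excitation and 530 nm emission.” for “orthovanadate.”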

In the case of CCOC(=O)C(C)SC(=S)O[C@H]1CC[C@@]2(C)[C@@H](CC[C@@H]3[C@@H]2CC[C@]2(C)[C@@H]([C@H](C)CCCC(C)C)CC[C@@H]32)C1 (some centres undefined), the IC50 [1] is reported as over 100 µM.
With CC(C)CCCC(C)[C@H]1CC[C@H]2[C@H](CC(=O)O)[C@@H](C(C)CCCCC#N)CC[C@]12C (stereo in doubt; 21) the GI50 [2] was 8.45 µM, the GI50 [3] was 5.09 µM and the GI50 [4] was 5.29 µM. The IC50 [1] was 2.2 µM, the GI50 [5] was 4.69 µM and the GI50 [6] was 5.36 µM. The GI50 [7] was 4.86 µM, the GI50 [8] was 5.27 µM and the GI50 [9] was over 25 µM. The GI50 [10] was 5.34 µM, the GI50 [11] was 4.88 µM and the GI50 [12] was 6.05 µM. The GI50 [13] was 10.8 µM, the GI50 [14] was over 25 µM and the GI50 [15] was 7.04 µM. The GI50 [16] was 9.97 µM, the GI50 [17] was 7.15 µM and the GI50 [18] was 6.69 µM. The GI50 [19] was 5.25 µM and the GI50 [20] was 5.16 µM.
CC(C)CCC[C@@H](C)[C@H]1CC[C@H]2[C@@H]3CC(=O)O[C@@](C)(CC/C=C\C#N)[C@H]3CC[C@]12C showed an IC50 [1] of over 50 µM.
In the case of CCOC(=O)CC(=O)CSC(=S)O[C@H]1CC[C@@]2(C)[C@@H](CC[C@@H]3[C@@H]2CC[C@]2(C)[C@@H]([C@H](C)CCCC(C)C)CC[C@@H]32)C1, the IC50 [1] is reported as over 100 µM.
C/C(=C/C/C=C\C#N)[C@H]1CC[C@]2(C)[C@@H](C(C)CCCC(C)C)CC[C@H]2[C@@H]1CC(=O)O (some centres undefined) gave an IC50 [1] of 36.3 µM.
In the case of CC(C)CCC[C@@H](C)[C@H]1CC[C@H]2[C@@H]3CC[C@H]4C[C@@H](OC(=O)Nc5ccccc5)CC[C@]4(C)[C@H]3CC[C@]12C, the inhibition [21] is reported as 18%.
In the case of CC(C)CCC[C@@H](C)[C@H]1CC[C@H]2[C@@H]3CC[C@H]4C[C@@H](O/C(S)=N\c5ccccc5)CC[C@]4(C)[C@H]3CC[C@]12C, the IC50 [1] is reported as 2.1 µM.
For CC(C)CCC[C@@H](C)[C@H]1CC[C@H]2[C@@H]3CC[C@H]4C[C@@H](O/C(S)=N\c5cccc6ccccc56)CC[C@]4(C)[C@H]3CC[C@]12C, the inhibition [21] was 19%.
With CC(C)CCC[C@@H](C)[C@H]1CC[C@H]2[C@@H]3CC[C@H]4C[C@@H](OCC(=O)O)CC[C@]4(C)[C@H]3CC[C@]12C the IC50 [1] was 0.7 µM.
C=C(CCC(CC#N)OCC)[C@H]1CC[C@]2(C)[C@@H](C(C)CCCC(C)C)CC[C@H]2[C@@H]1CC(=O)O (some centres undefined) gave an IC50 [1] of 2.9 µM.
